According to ChEMBL document CHEMBL1140279, “Synthesis and antimalarial evaluation of new N1-(7-chloro-4-quinolyl)-1,4-bis(3-aminopropyl)piperazine derivatives” (Bioorg Med Chem Lett, 2005):

Columns and labels:
Plasmodium falciparum = assay: Antimalarial activity as growth inhibition of chloroquine-resistant Plasmodium falciparum FcB1; format: functional, organism-based
Procedure, shortened: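 Parasite growth inhibition assay on the chloroquine-resistant P. falciparum FcB1 strain. IC50 values are derived from triplicate experiments and reported with standard error.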

MRC5 [1] = assay: Cytotoxic concentration of compound of compound […] MRC-5 cells (human diploid embryonic lung cell line); format: functional
Procedure, shortened: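 Cytotoxicity measured on MRC-5 human diploid embryonic lung cells with a colorimetric MTT assay, giving the CC50.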

MRC5 [2] = assay: Ratio of CC50/IC50 was determined; format: functional, Homo sapiens
Procedure, shortened: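 Selectivity index taken as the ratio of CC50 on MRC-5 human diploid embryonic lung cells (colorimetric MTT assay) to IC50 for growth inhibition of the chloroquine-resistant Plasmodium falciparum strain FcB1. The IC50s come from triplicate experiments and are reported with standard error.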

Structure (SMILES) | IC50 (Plasmodium falciparum) | CC50 (MRC5 [1]) | Ratio (MRC5 [2])
NC(=O)CCC(=O)N(CCCN1CCN(CCCNc2ccnc3cc(Cl)ccc23)CC1)CC1CC1 | < 1 µM | > 32 µM | 
CC(C)(C)OC(=O)NCCC(=O)N(CCCN1CCN(CCCNc2ccnc3cc(Cl)ccc23)CC1)CC1CC1 | 0.0342 µM | 4 µM | 116
O=C(C1CC1)N(CCCN1CCN(CCCNc2ccnc3cc(Cl)ccc23)CC1)CC1CC1 | 0.0065 µM | 13.5 µM | 2076
O=C(CCCO)N(CCCN1CCN(CCCNc2ccnc3cc(Cl)ccc23)CC1)CC1CC1 | 0.172 µM | 21 µM | 122
N#CCCCCN(CCCN1CCN(CCCNc2ccnc3cc(Cl)ccc23)CC1)CC1CC1 | 0.0099 µM | 4 µM | 404
CC(C)(C)OC(=O)NCCCN(CCCN1CCN(CCCNc2ccnc3cc(Cl)ccc23)CC1)CC1CC1 | 0.0126 µM | 4 µM | 317
NCCCN(CCCN1CCN(CCCNc2ccnc3cc(Cl)ccc23)CC1)CC1CC1 | 0.152 µM | > 32 µM | >210
O=C(O)CCC(=O)N(CCCN1CCN(CCCNc2ccnc3cc(Cl)ccc23)CC1)CC1CC1 |  | > 32 µM | >23
NCCC(=O)N(CCCN1CCN(CCCNc2ccnc3cc(Cl)ccc23)CC1)CC1CC1 |  | > 32 µM | >80
